KCNK9 block: KCNK9 potassium channel inhibitors, primary screen, HEK293 cells, thallium flux | FluxOR thallium flux fluorescence; stronger effect = lower value | Potassium channel subfamily K member 9 (Homo sapiens), Q9NPC2 | B-score at 10 µM | hit rate 1.2% among 310,000;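 active = ratio B-score over 3 SD below the library mean, with starting fluorescence within 5 SD of its mean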;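 note: negative B-score means less thallium flux so channel inhibition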
Target sequence (Q9NPC2 whole entry, looked up): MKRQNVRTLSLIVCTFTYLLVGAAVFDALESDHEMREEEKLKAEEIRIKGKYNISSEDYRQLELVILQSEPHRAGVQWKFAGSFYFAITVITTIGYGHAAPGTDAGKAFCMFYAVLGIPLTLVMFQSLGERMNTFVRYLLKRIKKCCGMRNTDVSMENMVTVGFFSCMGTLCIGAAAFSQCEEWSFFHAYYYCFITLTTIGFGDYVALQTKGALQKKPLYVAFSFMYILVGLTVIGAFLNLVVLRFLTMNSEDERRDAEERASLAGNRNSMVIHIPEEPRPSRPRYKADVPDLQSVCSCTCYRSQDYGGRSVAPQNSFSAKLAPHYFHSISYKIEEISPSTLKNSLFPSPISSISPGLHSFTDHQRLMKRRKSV
KCNQ1 pot: potentiators or activators of KCNQ1 channel, primary screen, cell-based, thallium flux, high-throughput | B-score at 10 µM | Potassium voltage-gated channel subfamily KQT member 1 (Homo sapiens), P51787 | hit rate 0.35% among 310,000 | CHO-K1 KCNQ1, thallium flux FluxOR fluorescence; stronger effect = higher value;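 active = fluorescence ratio B-score, a plate-corrected score, at least three library SD, with initial intensity B-score within 5 SD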
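Medium – assay buffer, equal DMSO in all wells · Material – CHO-K1 cell line with stable KCNQ1 potassium channel expression · Signal – kinetic FluxOR thallium fluorescence, 10-s 1-Hz baseline, 110-s post-stimulus read · Compound – single concentration per compound, DMSO matched to controls · Schedule – 37 °C overnight plating, 90-min dark dye load, 20-min compound pretreatment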
hERG rescue: hERG rescue from dofetilide block, primary screen, cell-based, CHO-hERG, FluxOR thallium flux, dofetilide IC70. hit rate 0.51% among 310,000. dofetilide IC70 present. Voltage-gated inwardly rectifying potassium channel KCNH2 (Homo sapiens), Q12809. activation (rescue from dofetilide block), less the hit threshold, % at 10 µM;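 active = activation above the mean of controls blocked by dofetilide plus 5 SD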;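 note: thallium influx through hERG after potassium depolarization seen as dye fluorescence rise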
KCNQ1 block: inhibitors of human KCNQ1 channel, primary screen, cell-based, thallium flux, high-throughput; Potassium voltage-gated channel subfamily KQT member 1 (Homo sapiens), P51787; CHO-K1 KCNQ1, FluxOR thallium flux fluorescence; stronger effect = higher value; AID 2642, 2010; hit rate 1.3% among 310,000; B-score at 10 µM;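 active = compounds whose thallium flux B-score, printed positive for inhibition, exceeds three library SD while starting fluorescence stays within three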;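 note: channel opened by potassium depolarization with thallium stimulus after 20 min compound exposure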
Kir21 inh: inhibitors of mouse Kir2.1 inward-rectifier potassium channel; Inward rectifier potassium channel 2 (Mus musculus), P35561; HEK293-Kir2.1, FluxOR thallium flux fluorescence; stronger effect = lower value; B-score at 10 µM; hit rate 0.85% among 310,000;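 active = fluorescence ratio B-score at or below minus 3 SD of library scores, with starting-brightness B-score within 2 SD, cut at about -4.2 in these data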;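 note: channel flux triggered by added potassium and thallium sulfate stimulus; B-score of peak minus minimum fluorescence over baseline after thallium stimulus; more negative B-score means stronger Kir2.1 block with less thallium influx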
KCNK3 block: human KCNK3 channel inhibitors, primary screen, CHO cells, FluxOR thallium flux, B-score. B-score at 10 µM. Potassium channel subfamily K member 3 (Homo sapiens), O14649. FluxOR fluorescence; stronger effect = lower value. hit rate 0.84% among 340,000;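 active = B-score under library mean minus 4 SD, starting fluorescence ratio at most library mean plus 5 SD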;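 note: more negative B-score means stronger inhibition of thallium flux through KCNK3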
KCNQ1 block val: KCNQ1 potassium channel inhibitors, confirmation, cell-based, Tl flux, duplicate; shares compounds with KCNQ1 block; KCNQ1 cell line, FluxOR thallium flux fluorescence; inhibition, % at 10 µM; hit rate 93% among 1,600; AID 588353, 2011;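 active = primary screen active, with duplicate mean exceeding buffer control mean plus 3 SD of buffer wells, cut at about 28% in these data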;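 note: 0% = buffer control ratio and 100% = XE991 inhibitor control ratio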
CHO Tl flux: thallium flux effects in parental CHO cells, counter-screen for KCNQ1 inhibitor project, cell-based, Tl flux; parental CHO-K1, FluxOR thallium flux fluorescence ratio; stronger effect = lower value; zero means no signal rise above baseline; hit rate 21% among 1,600; AID 588366, 2011; shares compounds with KCNQ1 block; fluorescence ratio (Tl flux) at 10 µM;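 active = mean of duplicate thallium-flux fluorescence ratios in parental host cells more than 5 SD below the buffer control mean, cut at about 0.38 in these data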;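 note: ratio is peak minus minimum fluorescence divided by baseline fluorescence; actives read low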
KCNQ1 APC inh: KCNQ1 channel inhibitors, confirmation, orthogonal assay, cell-based, automated electrophysiology; shares compounds with KCNQ1 block; KCNQ1-CHO cells, automated patch clamp current; calls only at 10 µM; hit rate 20% among 490; AID 624120, 2012;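 active = KCNQ1 current drop exceeding 3 SD of negative control wells, seen in both duplicate runs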;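 note: steady state current during a 2 s step from -80 to +40 mV; negative values mean current inhibition and positive values mean potentiation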
KCNQ2 spec: KCNQ2 channel inhibition, selectivity assay for KCNQ1 inhibitor project, cell-based | KCNQ2 cells, FluxOR thallium flux fluorescence | shares compounds with KCNQ1 block | AID 651746, 2012 | inhibition, % at 10 µM | hit rate 71% among 1,600;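 active = mean percent inhibition of the KCNQ2 thallium signal more than 5 SD above the buffer-only control wells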;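 note: KCNQ2 expressed in CHO cells; 0% = buffer control wells and 100% = XE-991 inhibitor control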
KCNQ1-KCNE1 inh: KCNQ1/KCNE1 channel inhibition, selectivity assay for KCNQ1 inhibitor project, CHO-K1 cells, thallium flux, FluxOR | shares compounds with KCNQ1 block | FluxOR thallium flux fluorescence | inhibition, % at 10 µM | hit rate 77% among 1,600 | AID 652147, 2013;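 active = mean percent inhibition of duplicate wells above the buffer-only control mean plus 3 SD of those controls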;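 note: 0% = buffer only wells and 100% = XE-991 inhibitor control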
* hit, by the source's call; i = inactive; . = not tested or not shown; + = active, no number. Hits are enriched below; roughly 3.7% of the tested compounds scored in any of these assays.

SMILES	KCNK9 block	KCNQ1 pot	hERG rescue	KCNQ1 block	Kir21 inh	KCNK3 block	KCNQ1 block val	CHO Tl flux	KCNQ2 spec	KCNQ1-KCNE1 inh	others
O=C(Nc1ccc(Br)cc1)Nc1cnccn1	i	i	-11	7*	-0.82	i	0	0.56	i	i
COc1ccc(C=O)cc1Cn1c(C)cc(C)c(C#N)c1=O	i	i	-7	i	0.2	i	.	.	.	.
O=C(Nc1ccc(Cl)c(NC(=O)c2cccs2)c1)c1ccco1	i	i	-5	i	-1.6	i	.	.	.	.
COc1ccc(Nc2nc(-c3cccs3)nc3ccccc23)c(OC)c1	i	i	-7	8*	-0.8	i	132*	0.33*	131%*	+
CN(C)CCCN(C(=O)c1ccc2c(c1)CCCC2)c1nc2cc3c(cc2s1)OCO3	i	i	-16	7*	-2.5	i	48*	0.46	76%*	36%*
COc1ccc2c(-c3ccccc3)cc(=S)[nH]c2c1	i	i	-6	i	1.3	i	.	.	.	.
COc1cc(/C=C/c2nc(-c3ccccc3O)n[nH]2)cc(OC)c1OC	i	i	-34	6*	1	i	116*	0.38	113%*	190%*
O=C(OCC(=O)c1cccs1)c1ccccc1	i	i	-12	i	0.23	i	.	.	.	.
O=C1CCN(Cc2ccccc2)CCN1CCOc1ccccc1	i	i	-4	6*	-0.3	i	0	0.51	i	i
C=CCN=C1N[C@@H](c2ccccc2)C(C(=O)OC)=C(C)N1CC	i	i	-8	i	-0.88	i	.	.	.	.
Cn1c(SCC(=O)NC(=O)Nc2ccccc2)nnc1-c1ccncc1	i	i	-3	i	-0.15	i	.	.	.	.
NC(=O)C1CCN(S(=O)(=O)Cc2ccccc2Cl)CC1	i	i	-5	i	-0.84	i	.	.	.	.
CCN(c1cccc(C)c1)S(=O)(=O)c1ccc2c(c1)NC(=O)CCS2	i	i	-7	i	0.77	i	.	.	.	.
Cc1ccc(NC(=O)c2ccc(S(=O)(=O)N3CCCCC3)cc2)nc1	.	.	.	.	.	i	.	.	.	.
O=C(N/N=C/c1cccnc1)c1ccccc1Br	i	i	2	i	-0.08	i	.	.	.	.
COc1ccc(Sc2nnc(-c3ccccc3)cc2C#N)cc1	i	i	-4	i	0	i	.	.	.	.
COCCNC(=S)N(CCc1c(C)[nH]c2ccc(OC)cc12)Cc1cccnc1	i	i	-4	i	0.29	i	.	.	.	.
Cc1cccc(OCCC(=O)OCC(=O)Nc2c(C)nn(-c3ccccc3)c2C)c1	i	i	-20	10*	-0.41	i	32*	0.47	64%*	36%*
O=c1c2ccccc2[nH]c(=S)n1CCN1CCCCC1	i	i	-4	i	-1.6	i	.	.	.	.
O=C(NCCOc1ccc(F)cc1)c1ccccc1SCc1ccccc1	i	i	-25	7*	-1.4	i	102*	0.48	106%*	169%*	KCNQ1 APC inh=+
COc1ccc(S(=O)(=O)C(C#N)c2nc3ccccc3nc2N2CCCC(C)C2)cc1 (stereo not drawn)	i	i	-13	9*	0.01	i	124*	0.44	106%*	126%*	KCNQ1 APC inh=i
O=C(CCN1CCCC1Cc1ccccc1)c1ccc2c(c1)OCCO2 (stereo not drawn)	i	i	-11	7*	-0.19	i	82*	0.42	78%*	100%*
CC1CC(C)CN(CC(=O)N2CCCc3c2c(=O)oc2ccc(OCc4ccccc4)cc32)C1 (stereo not drawn)	i	i	-14	9*	2.1	i	110*	0.4	100%*	151%*
CN(Cc1ccccc1)CC(O)COc1ccc(CNCc2cccnc2)cc1 (stereo not drawn)	i	i	-10	i	-0.22	i	.	.	.	.
Cn1c(=O)c(NCCc2ccccc2)c2c3c(cccc31)C(=O)c1ccccc1-2	i	i	-44	29*	-13	i	+	0.004*	i	i
SMILES	KCNK9 block	KCNQ1 pot	hERG rescue	KCNQ1 block	Kir21 inh	KCNK3 block	KCNQ1 block val	CHO Tl flux	KCNQ2 spec	KCNQ1-KCNE1 inh	others
c1ccc(-c2noc(CSc3nnnn3-c3ccccc3)n2)cc1	i	i	-11	6*	0.78	i	60*	0.48	62%*	74%*
COc1ccc2noc3c2c1C(=O)c1ccccc1-3	i	i	-50	23*	-16	i	+	0.0045*	i	i
CC(C)CCn1c(=O)c2ccccc2n2c(CCl)nnc12	i	i	-11	i	-1.7	i	.	.	.	.
Cc1nnc2ccc(Oc3ccc(-c4ccccc4)cc3)nn12	i	i	-17	9*	0.08	i	67*	0.47	i	i
CC1C(=O)N2CCCc3cc(NC(=O)C(=O)NCCc4c[nH]c5ccccc45)cc1c32 (stereo not drawn)	i	i	-22	10*	0.43	i	26*	0.44	87%*	57%*
COC(=O)Cc1nc(Nc2ccccc2)sc1C	i	i	-12	7*	-0.68	i	47*	0.45	i	46%*
O=C(CCN1CCc2ccccc21)c1ccc2c(c1)OCCO2	i	i	-8	i	0.86	i	.	.	.	.
